Series [1] can be described thus: Partition coefficient (logD7.4). Type of series: physicochemical. As to conditions: octanol/water, pH 7.4. Summed up:
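Octanol against 0.1 M phosphate buffer at pH 7.4 and 37 °C. Drug at about 10^-4 M in octanol-saturated buffer was shaken for 1 h with buffer-saturated octanol, then left standing 6 h. Buffer-phase drug was measured by UV at λmax before and after partitioning, with GLC or potentiometric titration used for some compounds. Apparent P' is the mean of six partition experiments.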

For series [2], the target named is T1, Adrenergic receptor alpha (Rattus norvegicus) (UniProt P15823+P23944+P43140+P22086+P19328+P22909). Description: Central hypotensive activity in anesthetized normotensive rats. In kind it is functional. A digest of the protocol: (§1)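 Male normotensive Wistar rats (190-220 g), pentobarbitone sodium 75 mg/kg ip, ventilated, ~37 °C; iv jugular dosing, one single dose per rat, randomized; carotid arterial pressure after ≥20 min equilibration with heparin; rats with MAP <100 or >150 mmHg excluded. Maximal MAP fall as % of preinjection; pC25 = log reciprocal dose (μmol/kg) for 25% fall, from log dose-response curves; points mean of 5-6 experiments.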

Series [3] addresses T1, Adrenergic receptor alpha (Rattus norvegicus). The experiment in a line: Peripheral hypertensive activity in pithed normotensive rats. In kind it is functional. Summed up:
(§2)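 Normotensive rats under hexobarbitone sodium 150 mg/kg ip, pithed via orbit, ventilated, ~37 °C, heparinized; after 20 min equilibration, single iv jugular doses in random order, 3-4 per rat with recovery between; carotid MAP rise (mmHg). pC60 = log reciprocal dose (μmol/kg) raising MAP by 60 mmHg, from log dose-response curves; points mean of 5-6 experiments.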

Series [4] shares this target. The experiment in a line: Tested for peripheral hypertensive activity in pithed normotensive rats at alpha adrenoceptor expressed as increase in mean arterial pressure by 60 mmHg. Summed up: as §2
For series [5] the target is unchanged. The experiment in a line: Tested for central hypotensive activity in anesthetized normotensive rats at alpha adrenoceptor expressed as 25% decrease in mean arterial pressure. Summed up: as §1

One may read the logD as lipophilicity at a set pH, counting ionised and neutral species. Read a low logD as lower lipophilicity. On to `Clc1cccc(Cl)c1C1=CN2CCN=C2S1`, for which the pH-dependent lipophilicity (logD) in series [1] worked out at 2.02. In series [2], the pC25 turned out to be 2.77. In series [3], this compound came in with a pC60 of 2.4.
For `Clc1cccc(Cl)c1SC1=NCCN1`, in that order: 1.36, 0.88 and 1.24.
Compound `Cc1cccc(C)c1/N=C1/NCCO1` displayed a logD in series [1] of 1.28. Besides, in series [4], the pC60 was found to be 1.51. In series [5], this compound displayed a pC25 of 1.96.
`Clc1cccc(Cl)c1/C=N/NC1=NCCN1` gave a logD in series [1] of 2.12. For the same compound, the pC25 in series [2] was 0.63. The compound further had a pC60 in series [3] of 0.23.
Compound `Clc1cccc(Cl)c1N=C1NCCN1` [CLONIDINE] showed a pH-dependent lipophilicity (logD) in series [1] of 0.85.
`Cc1cccc(C)c1N=C1NCCCS1` [XYLAZINE]: the pH-dependent lipophilicity (logD) in series [1] came to 1.34.
In series [3], `Clc1cccc(Cl)c1NC1=NCCCN1` displayed a pC60 of -0.79.
In series [1], `c1ccc2c(CC3=NCCN3)cccc2c1` [NAPHAZOLINE] showed a logD of -0.52. Further, in series [2], the pC25 stood at 0.95. In series [3], the pC60 was determined as 1.83.
Consider `Clc1cccc(Cl)c1CC1=NCCN1`, for which the log distribution coefficient (logD) in series [1] is -0.53. In series [2], this compound gave a pC25 of 0.68. This compound also came in with a pC60 in series [3] of 1.17.
In the case of `Cc1cccc(C)c1NC1=NCCCS1`, the pC25 in series [2] was 0.62. In series [3], this compound registered a pC60 of -0.02.
On to `CC(Oc1c(Cl)cccc1Cl)C1=NCCN1` (stereo not given) [LOFEXIDINE], for which the log distribution coefficient (logD) in series [1] is 0.73. Besides, in series [2], the pC25 amounted to 2.09. The same compound gave a pC60 in series [3] of 1.99.
For `C=CCN1CCc2nc(N)sc2CC1` [TALIPEXOLE], the logD in series [1] was found to be 1.09. The same compound yielded a pC25 in series [2] of 1.43. This compound also showed a pC60 in series [3] of 0.69.
`c1ccc2c(c1)CCCC2C1=NCCN1` (stereo not given) [TETRAHYDROZOLINE] showed a logD in series [1] of -0.9. The same compound showed a pC25 in series [2] of -0.16. The pC60 in series [3] was found to be 0.9.
The like results for `Cc1cc(C(C)(C)C)cc(C)c1CC1=NCCN1` [XYLOMETAZOLINE] were, in that order, 0.4, 0.26 and 1.12.
The compound `Brc1cc(Br)c(N=C2NCCN2)c(Br)c1` showed a logD in series [1] of 2.51. The pC60 in series [3] was found to be 0.65.
On to `Cc1csc(Cl)c1NC1=NCCN1` [TIAMENIDINE], for which the log distribution coefficient (logD) in series [1] is -0.17. Also, in series [2], the pC25 was 0.69. The pC60 in series [3] was found to be 1.2.
In turn, `Brc1c(NC2=NCCN2)ccc2nccnc12` [BRIMONIDINE] displayed a logD in series [1] of 0.31. In series [2], this compound returned a pC25 of 1.55. The same compound had a pC60 in series [3] of 1.56.
For `CCN1CCc2nc(N)oc2CC1` [AZEPEXOLE], in that order: 0.05, -0.14 and -0.41.
For `c1cc2c(c(NC3=NCCN3)c1)CCCC2` [TRAMAZOLINE], in that order: -0.62, 0.55 and 1.8.
`FC(F)(F)c1cc(Br)cc(Br)c1NC1=NCCN1` returned a logD in series [1] of 2.8. This compound also had a pC60 in series [3] of -0.26.
Compound `CC[C@H]1CCC[C@@H](C)[C@@H]1NC1=NCCO1` had a logD in series [1] of 1.39. Further, the pC60 in series [4] was 2.11. Moreover, the pC25 in series [5] amounted to 2.32.
`Clc1cc(Br)cc(Cl)c1N=C1NCCN1` displayed a logD in series [1] of 2.31. The compound further showed a pC25 in series [2] of 0.84. In addition, the pC60 in series [3] is 1.22.
The compound `Clc1cccc(Cl)c1N=C1NCCCN1` had a logD in series [1] of -0.34.
Consider `Clc1cccc(Cl)c1NC1=NCCN1`, for which, in series [2], the pC25 is 2.04. This compound came in with a pC60 in series [3] of 1.78.
